Data published in PubChem BioAssay.
Calls of active or inactive are those of the source.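 Rule for the calls, unless noted: active = viability at or below 30% in both replicate assays; inconclusive = viability at or below 30% in just one of the two assays; inactive = the rest.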

How the values were obtained:
[1] = Her2 expression decrease, cell viability multiplex – SKBR3 breast tumor cells, AlphaScreen, ATP viability, primary screen (AID 461;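 active = Her2 level under about 52% in both replicate screens, with viability over 70% of control, limit read from the data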;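 for Her2 level: lower value means less Her2 protein in the cells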;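 for viability: percent of carrier control wells set as 100% viability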); conditions: SKBR3 Her2 protein level, 18-24 h, measured here: SKBR3 viability, ATP luminescence, at 10 µM
[2] = target: Receptor tyrosine-protein kinase erbB-2 (Homo sapiens) (UniProt P04626); assay: as above; conditions: 18-24 h, at 10 µM, stronger effect = lower value
[3] = reduced viability of SK-BR-3 breast cancer cells – cell-based, 24 h, human, pilot screen (AID 572;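 active = viability at or below 10% of carrier control in both of two separate runs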;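 note: compound exposure lasted between 18 and 24 h rather than exactly 24 h; 100% = carrier-treated control wells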); conditions: SK-BR-3 viability, CellTiter-Glo luminescence, at 10 µM, stronger effect = lower value
[4] = HUVEC growth inhibition – cell-based, human, primary screen (AID 575); conditions: HUVEC proliferation, CellTiter-Glo luminescence, 72 h; at 10 µM; stronger effect = lower value;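 note: 100% = median of untreated cell wells with 0.1% DMSO on each plate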
Outline: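 Test system: primary human umbilical vein endothelial cells. Quantity: 1250 cells/well. Compound: single 10 µM dose, 0.1% DMSO, from 5x medium stock. Timing: 72 h treatment at 37 °C. Detection: ATP-based CellTiter-Glo luminescent read. Benchmarks: vehicle and MePR control wells. Format: 384-well plates coated with collagen.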

[5] = H69AR cell proliferation blockers – human, duplicate replicates, primary screen (AID 580;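 active = viability at or under a set limit in both replicates, limit being median viability minus 3 SD, cut at about 48% in these data, passing the limit was not always enough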;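 note: 100% = mean luminescence of untreated wells and 0% = no signal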); conditions: H69AR lung tumor cells viability, ATP luminescence, 72 h; at 10 µM; stronger effect = lower value
[6] = MRP1 drug-resistance reversers in H69AR cells – cell-based, doxorubicin co-treatment, pilot screen (AID 601;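 active = viability loss from added drug above about 55%, and viability with drug at most 40%, in both replicates, limit read from the data, passing the limit was not always enough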); conditions: CellTiter-Glo, 72 h, at 10 µM; for differential viability (reversal): stronger effect = higher value
[7] = yeast transport mutant growth inhibition pilot in 384-well plates, post-Golgi transport modulator project (AID 636; in the data active = inhibition above about 31%); conditions: absorbance 615 nm, about 18 h, stronger effect = higher value
[8] = growth suppression of yeast trafficking mutant, preliminary HTS, modulators of trafficking downstream of Golgi apparatus project, 1536-format plate, OD 615 nm (AID 637; in the data active = inhibition above about 30%); conditions: yeast transport mutant growth, absorbance 615 nm, 18 h; stronger effect = higher value
[9] = H69AR cells + 2 uM doxorubicin, measured here: viability with 2 uM doxorubicin, stronger effect = lower value
[10] = H69AR cells, compound alone cytotoxicity

Chain of Receptor tyrosine-protein kinase erbB-2 (Homo sapiens) (P04626 whole entry, looked up): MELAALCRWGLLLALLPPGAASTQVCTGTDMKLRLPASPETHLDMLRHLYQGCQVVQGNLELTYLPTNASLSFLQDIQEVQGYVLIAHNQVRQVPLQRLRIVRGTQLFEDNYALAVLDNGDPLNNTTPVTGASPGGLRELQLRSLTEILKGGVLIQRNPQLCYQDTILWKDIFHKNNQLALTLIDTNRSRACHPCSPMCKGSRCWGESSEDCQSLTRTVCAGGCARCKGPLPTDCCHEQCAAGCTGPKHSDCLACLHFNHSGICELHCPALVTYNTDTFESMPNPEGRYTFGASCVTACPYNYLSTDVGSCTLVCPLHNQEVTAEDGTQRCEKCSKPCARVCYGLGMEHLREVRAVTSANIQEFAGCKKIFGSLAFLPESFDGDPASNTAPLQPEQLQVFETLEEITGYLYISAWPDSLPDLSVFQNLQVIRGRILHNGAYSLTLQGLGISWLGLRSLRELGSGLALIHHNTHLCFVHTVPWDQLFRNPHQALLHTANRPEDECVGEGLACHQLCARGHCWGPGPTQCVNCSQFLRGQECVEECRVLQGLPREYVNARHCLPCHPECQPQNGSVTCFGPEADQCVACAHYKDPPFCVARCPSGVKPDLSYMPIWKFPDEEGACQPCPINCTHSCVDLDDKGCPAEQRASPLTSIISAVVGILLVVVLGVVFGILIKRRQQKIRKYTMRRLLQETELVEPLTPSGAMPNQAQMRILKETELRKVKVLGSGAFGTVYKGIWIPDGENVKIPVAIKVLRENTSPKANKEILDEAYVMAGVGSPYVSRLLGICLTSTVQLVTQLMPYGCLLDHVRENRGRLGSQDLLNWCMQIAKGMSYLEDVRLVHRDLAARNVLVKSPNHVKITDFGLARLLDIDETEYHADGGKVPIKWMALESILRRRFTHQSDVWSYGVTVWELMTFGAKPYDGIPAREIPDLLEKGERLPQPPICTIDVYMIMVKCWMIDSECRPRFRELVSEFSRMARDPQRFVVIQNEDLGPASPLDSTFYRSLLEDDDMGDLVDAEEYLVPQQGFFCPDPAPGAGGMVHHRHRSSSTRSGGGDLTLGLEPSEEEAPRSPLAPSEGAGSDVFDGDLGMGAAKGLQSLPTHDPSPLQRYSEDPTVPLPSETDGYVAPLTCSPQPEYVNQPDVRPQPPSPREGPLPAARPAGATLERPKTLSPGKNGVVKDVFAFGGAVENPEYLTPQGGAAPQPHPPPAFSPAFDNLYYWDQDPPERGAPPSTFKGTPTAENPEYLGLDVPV

Row | SMILES | viability [1] | Her2 level [2] | viability [3] | viability [4] | viability [5] | differential viability (reversal) ([6]; H69AR cells + 2 uM doxorubicin) | viability [6, 9] | viability [6, 10] | inhibition [7] | inhibition [8]
1 | N#CCCCN1C(=O)C(O)(CC(=O)c2ccc3c(c2)OCCO3)c2ccccc21 (stereo not given) | 100% | 93.5% (inactive) | 100% (inactive) | 89.5% (inactive) | 85.3% (inactive) | 6.12% (inactive) | 79.2% | 85.3% | -2.89% (inactive) | -9.03% (inactive)
2 | CCOc1ccccc1NC(=O)C1CCCN1C(=O)OCc1ccccc1 (stereo not given) | 84.5% | 93.5% (inactive) | 84.5% (inactive) | 111% (inactive) | 87.6% (inactive) | 2.29% (inactive) | 85.3% | 87.6% | -1.71% (inactive) | -10% (inactive)
3 | COCCN(CC(=O)NC1CCCCC1)C(=O)CSc1nc2ccccc2o1 | 98% | 96% (inactive) | 98% (inactive) | 90.8% (inactive) | 97.6% (inactive) | 4.13% (inactive) | 93.5% | 97.6% | -0.39% (inactive) | -5.24% (inactive)
4 | COc1ccc(CCNS(=O)(=O)c2ccc3oc(C(=O)O)c(C)c3c2)cc1OC | 109% | 92% (inactive) | 109% (inactive) | 112% (inactive) | 88.7% (inactive) | -2.46% (inactive) | 91.2% | 88.7% | 0.78% (inactive) | 1.15% (inactive)
5 | COC(=O)C1=C(C)NC(=O)C1(NC(=O)c1cccnc1)C(F)(F)F (stereo not given) | 126% | 96.5% (inactive) | 126% (inactive) | 99.4% (inactive) | 103% (inactive) | 14% (inactive) | 88.7% | 103% | -2.5% (inactive) | 0.55% (inactive)
6 | Cc1cc2c(cc1C)-c1nnnn1C(C)(C)C2 | 110% | 97.5% (inactive) | 110% (inactive) | 101% (inactive) | 91.9% (inactive) | 4.78% (inactive) | 87.1% | 91.9% | -9.07% (inactive) | -5.24% (inactive)
7 | Cc1ccc(-c2nnn(CC(=O)NC3CC4CCC3C4)n2)cc1 (stereo not given) | 109% | 91% (inactive) | 109% (inactive) | 118% (inactive) | 93.3% (inactive) | 5.1% (inactive) | 88.2% | 93.3% | -6.58% (inactive) | -6.77% (inactive)
8 | O=C(CCCc1cccs1)Nc1nc2c(s1)CCCC2 | 86.5% | 74% (inactive) | 86.5% (inactive) | 55.3% (inactive) | 84.5% (inactive) | 2.73% (inactive) | 81.7% | 84.5% | -9.19% (inactive) | 0.82% (inactive)
9 | CCOc1ccc(Oc2nc(Nc3ccc(C)cc3)nc(N(C)C)n2)nn1 | 85.5% | 92% (inactive) | 85.5% (inactive) | 89.3% (inactive) | 95.3% (inactive) | 11.3% (inactive) | 84% | 95.3% | -4.19% (inactive) | 1.97% (inactive)
10 | CCOc1ccc(Cc2nn[nH]n2)cc1 | 86.5% | 84.5% (inactive) | 86.5% (inactive) | 108% (inactive) | 101% (inactive) | 5.14% (inactive) | 96.3% | 101% | -5.89% (inactive) | -3.49% (inactive)
11 | CCC(=O)N1CCc2cc(Br)cc(S(=O)(=O)CCC(=O)NCC3CCCO3)c21 (stereo not given) | 118% | 90% (inactive) | 118% (inactive) | 106% (inactive) | 92.8% (inactive) | 13.4% (inactive) | 79.4% | 92.8% | -6.35% (inactive) | 6% (inactive)
12 | CCOC(=O)c1ccc2nc(NC(NC(C)=O)(C(=O)OC)C(F)(F)F)sc2c1 (stereo not given) | 98.5% | 88.5% (inactive) | 98.5% (inactive) | 82.8% (inactive) | 98.6% (inactive) | 15% (inactive) | 83.6% | 98.6% | -3.03% (inactive) | -1.82% (inactive)
13 | CCOC(=O)CSc1ncnc2c1cnn2-c1ccc(C)cc1 | 103% | 88.5% (inactive) | 103% (inactive) | 75% (inactive) | 90.6% (inactive) | -0.755% (inactive) | 91.4% | 90.6% | -6.4% (inactive) | 0.33% (inactive)
14 | Oc1cnc2ccccc2c1CN1CCOCC1 | 98.5% | 92% (inactive) | 98.5% (inactive) | 113% (inactive) | 101% (inactive) | -2.39% (inactive) | 104% | 101% | -3.16% (inactive) | -0.16% (inactive)
15 | COCC(=O)N(Cc1nc2ccccc2c(=O)[nH]1)Cc1cccs1 | 103% | 100% (inactive) | 103% (inactive) | 93.3% (inactive) | 98.8% (inactive) | -2.5% (inactive) | 101% | 98.8% | -3.07% (inactive) | -0.65% (inactive)
16 | CC(=O)Nc1ccc(NS(=O)(=O)C(F)(F)F)cc1 | 82.5% | 97% (inactive) | 82.5% (inactive) | 93.9% (inactive) | 92.6% (inactive) | -3.72% (inactive) | 96.3% | 92.6% | -2.34% (inactive) | 1.48% (inactive)

Row | SMILES | viability [1] | Her2 level [2] | viability [3] | viability [4] | viability [5] | differential viability (reversal) ([6]; H69AR cells + 2 uM doxorubicin) | viability [6, 9] | viability [6, 10] | inhibition [7] | inhibition [8]
17 | CC(C)OC(=O)CSc1nnc(Cc2ccccc2)n1Cc1ccco1 | 92.5% | 91.5% (inactive) | 92.5% (inactive) | 84.7% (inactive) | 92.4% (inactive) | 6.06% (inactive) | 86.3% | 92.4% | -4.27% (inactive) | 14.1% (inactive)
18 | COc1cc2nc(C3CCC3)n(NC(=O)C3CCCC(OC)C3)c(=O)c2cc1OC (stereo not given) | 100% | 110% (inactive) | 100% (inactive) | 117% (inactive) | 92.2% (inactive) | -5.31% (inactive) | 97.5% | 92.2% | -9.86% (inactive) | -0.67% (inactive)
19 | COc1ccc(-c2noc(COc3ccc4ccccc4c3Br)n2)cc1OC | 129% | 104% (inactive) | 129% (inactive) | 112% (inactive) | 80.8% (inactive) | 5.36% (inactive) | 75.5% | 80.8% | -4.21% (inactive) | -3.23% (inactive)
20 | O=C1N(c2ccccc2)C2CS(=O)(=O)CC2N1c1ccc(Br)cc1 (stereo not given) | 102% | 88.5% (inactive) | 102% (inactive) | 97.7% (inactive) | 101% (inactive) | 17.5% (inactive) | 83.2% | 101% | -6.4% (inactive) | -0.95% (inactive)
21 | Cc1cccc(C2CC(c3ccc(Br)cc3)Nc3nc(N)nn32)c1 (stereo not given) | 92.5% | 94% (inactive) | 92.5% (inactive) | 72.6% (inactive) | 87.6% (inactive) | -14.7% (inactive) | 102% | 87.6% | -4.4% (inactive) | 2.33% (inactive)
22 | CCOCCn1cnc2sc(C(=O)NCC(=O)OCC)c(C)c2c1=O | 95.5% | 90% (inactive) | 95.5% (inactive) | 86.6% (inactive) | 86.8% (inactive) | -1.89% (inactive) | 88.7% | 86.8% | -2.37% (inactive) | 2.9% (inactive)
23 | COc1ccc2nc(NC(=O)CSc3nnc(-c4ccoc4C)n3C)sc2c1 | 112% | 106% (inactive) | 112% (inactive) | 80.2% (inactive) | 84.8% (inactive) | 9.45% (inactive) | 75.4% | 84.8% | -6.13% (inactive) | -3.87% (inactive)
24 | Cc1ccc2[nH]c(=O)c(CN(CCCN3CCOCC3)C(=O)Nc3cccc(Cl)c3)cc2c1 | 75.5% | 75% (inactive) | 75.5% (inactive) | 47% (inactive) | 55.4% (inactive) | 5.47% (inactive) | 49.9% | 55.4% | -3.33% (inactive) | 2.13% (inactive)
25 | COc1ccc(N2CCN(C(c3cccc(OC)c3OC)c3nnnn3C3CCCC3)CC2)cc1 (stereo not given) | 88% | 121% (inactive) | 88% (inactive) | 94.4% (inactive) | 88.5% (inactive) | -0.405% (inactive) | 88.9% | 88.5% | 4.61% (inactive) | -2.06% (inactive)
26 | Cc1ccc(N2C(=O)c3ccccc3C2Nc2cccnc2)nc1 (stereo not given) | 94% | 99.5% (inactive) | 94% (inactive) | 85.4% (inactive) | 83.3% (inactive) | -10.8% (inactive) | 94.1% | 83.3% | -2.18% (inactive) | -1.33% (inactive)
27 | Cc1ccc2c(c1C)NC(C)CC2C (stereo not given) | 100% | 82% (inactive) | 100% (inactive) | 103% (inactive) | 97.2% (inactive) | 8.96% (inactive) | 88.2% | 97.2% | -0.39% (inactive) | -0.73% (inactive)
28 | CC(C)=CC/C=C1\CCC(C(=O)O)C(C(=O)O)C1 (stereo not given) | 114% | 104% (inactive) | 114% (inactive) | 91.6% (inactive) | 104% (inactive) | 20.5% (inactive) | 83.2% | 104% | -6.13% (inactive) | -0.48% (inactive)
29 | Cc1cnc(C(=O)Nc2ccc(-n3cnnn3)cc2)cn1 | 100% | 98.5% (inactive) | 100% (inactive) | 101% (inactive) | 105% (inactive) | 16.4% (inactive) | 88.9% | 105% | -4.93% (inactive) | -4.68% (inactive)
30 | Cc1cccc(Cc2nnc(NC(=O)c3cccc(S(=O)(=O)N4CCOCC4)c3)s2)c1 | 107% | 100% (inactive) | 107% (inactive) | 87.1% (inactive) | 79.2% (inactive) | -2.97% (inactive) | 82.2% | 79.2% | -1.82% (inactive) | -5.33% (inactive)
31 | Cc1ccccc1NC(=O)NCCCN1CCN(C2CCCCC2)CC1 | 102% | 102% (inactive) | 102% (inactive) | 104% (inactive) | 95.8% (inactive) | 2.42% (inactive) | 93.4% | 95.8% | -1.04% (inactive) | 0.16% (inactive)
